The source of these data is ChEMBL document CHEMBL3227986, “Design of species- or isozyme-specific enzyme inhibitors. 1. Effect of thymidine substituents on affinity for the thymidine site of hamster cytoplasmic thymidine kinase” (J Med Chem, 1979).

In test [1] the target is T1, Thymidine kinase, cytosolic (Cricetulus griseus) (UniProt P09768).
T1 sequence (whole entry): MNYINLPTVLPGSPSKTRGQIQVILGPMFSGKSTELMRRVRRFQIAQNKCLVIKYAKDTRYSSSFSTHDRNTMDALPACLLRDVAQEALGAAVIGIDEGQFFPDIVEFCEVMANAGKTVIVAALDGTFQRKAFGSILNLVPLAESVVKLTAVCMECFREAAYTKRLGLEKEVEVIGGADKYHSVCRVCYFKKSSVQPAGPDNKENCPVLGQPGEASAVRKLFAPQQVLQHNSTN
Nature of the test: Activity at thymidine kinase in BHK21 (C13) cells at 400 uM after 30 mins relative to thymidine. The format is cell-based. To be noted: Mesocricetus auratus. In a few lines:
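Radiolabeled thymidine or 2'-deoxyuridine derivatives tested as substrates: 40 μL BHK21(C13) 100000g supernatant, Tris-HCl 0.05 M pH 8.0, ATP 5 mM, MgCl2 2.5 mM, no thymidine, 30 min at 37 °C. Products separated by paper electrophoresis in 0.05 M triethylammonium bicarbonate pH 7.6; radioactivity counted in the TMP region.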

Test [2] concerns the target T2, Thymidine kinase 2, mitochondrial (Homo sapiens) (UniProt O00142).
T2 sequence (whole entry): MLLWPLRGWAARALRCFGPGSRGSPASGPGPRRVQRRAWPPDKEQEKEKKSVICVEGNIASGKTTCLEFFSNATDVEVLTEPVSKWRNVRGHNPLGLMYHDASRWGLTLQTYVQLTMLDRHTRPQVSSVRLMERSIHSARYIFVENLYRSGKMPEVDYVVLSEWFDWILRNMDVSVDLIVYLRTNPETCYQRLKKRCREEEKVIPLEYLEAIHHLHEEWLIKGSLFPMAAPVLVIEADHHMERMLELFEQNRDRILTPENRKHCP
Nature of the test: Effect on human mitochondrial thymidine kinase using [14C]thymidine at 2 mM after 10 mins by liquid scintillation spectrometer analysis relative to control in presence of Mg2+.

Test [3] has as its target T3, Thymidine kinase, cytosolic (Homo sapiens) (UniProt P04183).
T3 sequence (whole entry): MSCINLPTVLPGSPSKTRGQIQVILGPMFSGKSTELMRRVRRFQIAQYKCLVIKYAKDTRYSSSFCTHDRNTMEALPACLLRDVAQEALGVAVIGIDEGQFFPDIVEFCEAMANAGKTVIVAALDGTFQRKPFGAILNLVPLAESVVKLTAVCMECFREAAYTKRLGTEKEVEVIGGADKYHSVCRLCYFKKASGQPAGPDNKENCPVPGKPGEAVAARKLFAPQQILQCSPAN
Put plainly: Effect on human cytoplasmic thymidine kinase using [14C]thymidine at 2 mM after 10 mins by liquid scintillation spectrometer analysis relative to control in presence of Mg2+.

For test [4], the target named is T1, Thymidine kinase, cytosolic (Cricetulus griseus). Put plainly: Effect on thymidine kinase in BHK21 (C13) cells using [14C]thymidine at 5 mM after 10 mins by liquid scintillation spectrometer analysis relative to control in presence of Mg2+. The format is cell-based. To be noted: Mesocricetus auratus. Put shortly: (§1)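 BHK21(C13) high-speed supernatant, 10 min at 37 °C, [14C]TMP on DEAE-cellulose disks, scintillation counting. Phosphate donors (nucleoside triphosphates 5 mM, giving 2.5 mM Mg2+ triphosphates) tested with 14.4 μM [14C]thymidine. Inhibitor assays used 0.19 mM [14C]thymidine: 5-iodo nucleosides at 0.19 mM with saturating Mg2+-ATP, or dCTP 5 mM with ATP 5 mM and MgCl2 7.5 mM.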

The target is the same in test [5]. Put plainly: Inhibition of thymidine kinase in BHK21 (C13) cells using [14C]thymidine at 100 to 200 uM after 10 mins by liquid scintillation spectrometer analysis relative to control in presence of Mg2+. The format is cell-based. To be noted: Mesocricetus auratus.
In test [6] the target is T4, Thymidine kinase, cytosolic (Mus musculus, UniProt P04184).
T4 sequence (P04184 whole entry): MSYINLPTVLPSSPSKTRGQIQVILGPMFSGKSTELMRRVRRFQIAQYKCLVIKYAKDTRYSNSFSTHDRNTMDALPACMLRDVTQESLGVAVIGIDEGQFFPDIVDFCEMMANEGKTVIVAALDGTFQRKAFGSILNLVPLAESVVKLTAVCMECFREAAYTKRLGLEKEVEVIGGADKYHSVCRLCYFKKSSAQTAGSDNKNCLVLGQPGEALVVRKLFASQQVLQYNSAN
Put plainly: Competitive inhibition of thymidine kinase in mouse Ehrlich's ascites cells.

In test [7] the target is T1, Thymidine kinase, cytosolic (Cricetulus griseus). Nature of the test: Inhibition of thymidine kinase in BHK21 (C13) cells using thymidine as substrate assessed as formation of TMP at 6.8 mM. The conditions noted are these: Mesocricetus auratus. It is filed as cell-based. Put shortly: (§2)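 BHK21(C13) 100000g supernatant in Tris-HCl 0.05 M pH 8.0, ATP 5 mM, MgCl2 2.5 mM, [14C]thymidine 3.6 μM, 10 min at 37 °C. Reaction stopped by boiling; [14C]TMP bound to DEAE-cellulose disks and counted by liquid scintillation, corrected for unincubated blanks.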

For test [8] the target is unchanged. Nature of the test: Inhibition of thymidine kinase in BHK21 (C13) cells using thymidine as substrate assessed as formation of TMP at 3.4 mM. The format is cell-based. To be noted: Mesocricetus auratus. Put shortly:
as §2

The target is the same in test [9]. Nature of the test: Inhibition of thymidine kinase in BHK21 (C13) cells using thymidine as substrate assessed as formation of TMP at 13.2 mM. The format is cell-based. To be noted: Mesocricetus auratus. Put shortly: as §2
Test [10] has the same target. Nature of the test: Inhibition of thymidine kinase in BHK21 (C13) cells using thymidine as substrate assessed as formation of TMP at 6.6 mM. It is filed as cell-based. To be noted: Mesocricetus auratus. Put shortly: as §2
The target is the same in test [11]. Nature of the test: Inhibition of thymidine kinase in BHK21 (C13) cells using thymidine as substrate assessed as formation of TMP at 7.8 mM. It is filed as cell-based. The conditions noted are these: Mesocricetus auratus. In a few lines:
as §2

Test [12] has the same target. Put plainly: Inhibition of thymidine kinase in BHK21 (C13) cells using thymidine as substrate assessed as formation of TMP at 15.5 mM. It is filed as cell-based. To be noted: Mesocricetus auratus. In a few lines: as §2
Test [13] has the same target. Put plainly: Inhibition of thymidine kinase in BHK21 (C13) cells using thymidine as substrate assessed as formation of TMP at 1.4 mM. The format is cell-based. To be noted: Mesocricetus auratus. Put shortly:
as §2

The target is the same in test [14]. Put plainly: Inhibition of thymidine kinase in BHK21 (C13) cells using thymidine as substrate assessed as formation of TMP at […]. The format is cell-based. To be noted: Mesocricetus auratus.
Test [15] shares this target. Nature of the test: Inhibition of thymidine kinase in BHK21 (C13) cells using [14C]thymidine after 10 mins by liquid scintillation spectrometer analysis relative to control in presence of Mg2+. To be noted: Mesocricetus auratus. The format is cell-based. In a few lines:
as §1

The target in test [16] is T2, Thymidine kinase 2, mitochondrial (Homo sapiens). Put plainly: Inhibition of human mitochondrial thymidine kinase using [14C]thymidine after 10 mins by liquid scintillation spectrometer analysis relative to control in presence of Mg2+.
The target of test [17] is T3, Thymidine kinase, cytosolic (Homo sapiens). Put plainly: Inhibition of human cytoplasmic thymidine kinase using [14C]thymidine after 10 mins by liquid scintillation spectrometer analysis relative to control in presence of Mg2+.
Test [18] has as its target T1, Thymidine kinase, cytosolic (Cricetulus griseus). Nature of the test: Inhibition of thymidine kinase in BHK21 (C13) cells using thymidine as substrate assessed as formation of TMP at 14.4 mM. It is filed as cell-based. The conditions noted are these: Mesocricetus auratus. Put shortly:
as §2

For test [19] the target is unchanged. Nature of the test: Inhibition of thymidine kinase in BHK21 (C13) cells using thymidine as substrate assessed as formation of TMP at 7.2 mM. It is filed as cell-based. The conditions noted are these: Mesocricetus auratus. Put shortly:
as §2

The target is the same in test [20]. Nature of the test: Inhibition of thymidine kinase in BHK21 (C13) cells using thymidine as substrate assessed as formation of TMP at 0.2 mM. The format is cell-based. To be noted: Mesocricetus auratus. In a few lines: as §2
Test [21] shares this target. Nature of the test: Inhibition of thymidine kinase in BHK21 (C13) cells using thymidine as substrate assessed as formation of TMP at 0.1 mM. It is filed as cell-based. To be noted: Mesocricetus auratus. In a few lines:
as §2

Activity calls are given as the source filed them. The rule behind the calls is not given here.

For the molecule `CC(=O)NCC(O)[C@H]1O[C@@H](n2cc(C)c(=O)[nH]c2=O)C[C@@H]1O` (stereo in doubt; [14C]4a), the outcome in [1] was inactive.
On to `Nc1nc(=O)c2ncn([C@@H]3O[C@H](COP(=O)(O)OP(=O)(O)OP(=O)(O)O)[C@@H](O)[C@@H]3O)c2[nH]1`, for which the Activity in test [2] amounted to 46%; in test [3] it was 36%; in test [4], 6%.
Take `CCC(=O)NCC(OP(=O)(O)OP(=O)(O)OP(=O)(O)O)[C@H]1O[C@@H](n2cc(C)c(=O)[nH]c2=O)C[C@@H]1O` (single isomer, unassigned): the inhibition (as a rule, the percentage by which the read-out fell short of the control) in [5] is “Active”.
`CCOC1N([C@H]2C[C@H](O)[C@@H](CO)O2)C(=O)NC(=O)C1(C)Br` (single isomer, unassigned; more polar): affinity in [6] was put at a Ki of 24 µM.
As for `CCNc1cn([C@H]2C[C@H](O)[C@@H](CO)O2)c(=O)[nH]c1=O`, the inhibition in test [7] came out at 25%; in test [8], 13%.
As to `CCCC(=O)NC[C@H]1O[C@@H](n2cc(C)c(=O)[nH]c2=O)C[C@@H]1O`, the inhibition in test [9] amounted to 77%; in test [10], 38%.
As for `CCCn1c(=O)ccn([C@H]2C[C@H](O)[C@@H](CO)O2)c1=O`, the inhibition turned out to be 18% in test [11] and 36% in test [12].
As for `CC[S+]([O-])C[C@H]1O[C@@H](n2cc(C)c(=O)[nH]c2=O)C[C@@H]1O` (stereo not given in full), the figures for the inhibition in test [13] and in [14] were 13% and 30%, respectively.
In the case of `Nc1ccn([C@H]2C[C@H](O)[C@@H](COP(=O)(O)OP(=O)(O)OP(=O)(O)O)O2)c(=O)n1`, the inhibition in test [15] was determined as 27%; in test [16] it was 82%; in test [17], 15%.
Turning to `CCn1c(=O)ccn([C@H]2C[C@H](O)[C@@H](CO)O2)c1=O`, the inhibition in test [18] amounted to 45%; in [19], 24%.
In the case of `Nc1ccn([C@@H]2O[C@H](COP(=O)(O)OP(=O)(O)OP(=O)(O)O)[C@@H](O)[C@H]2O)c(=O)n1`, the Activity in [2] stood at 79%; in [3] it was 21%; in test [4], 15%.
Consider `O=c1ccn([C@H]2C[C@H](O)[C@@H](CO)O2)c(=O)[nH]1`, for which the inhibition in test [20] amounted to 59%; in test [21] it was 38%.
For the molecule `CCC(=O)NCC(OP(=O)(O)OP(=O)(O)OP(=O)(O)O)[C@H]1O[C@@H](n2cc(C)c(=O)[nH]c2=O)C[C@@H]1O` (single isomer, unassigned; more polar), in [5], the inhibition entry was “Active”.
